PubChem BioAssay AID504518 (Sanford-Burnham Center for Chemical Genomics, 2011)
The source made the active and inactive calls.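 Rule for the calls: active = mean IC50 at or below 20 µM; inactive = the rest.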

System: HEK-293T NF-kB-Luc, TNFa-induced, luciferase luminescence 14 h
Assay: inhibitors of TNFa-driven NF-kB luciferase in HEK-293T – cell-based, luminescence, selectivity assay for B-cell antigen receptor NF-kB inhibitors, SAR follow-up (AID 504518)
Method in brief: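 System: HEK-293-T cells carrying an NF-kB-driven luciferase reporter; Input: 6000 cells per well; Buffer or medium: phenol-red-free DMEM; Reagent: TNF-alpha, 0.1 ng/mL; Doses: compound dilution series, DMSO no higher than 1%; Times: 14 h compound exposure, 37 °C; Measured by: luciferase luminescence measured with SteadyGlo reagent.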

Row | SMILES | IC50
1 | CN(C)C(=O)CCc1nc(-c2ccc(C(C)(C)C)cc2)no1 | 42.2 µM (inactive)
2 | Cc1oc(-c2ccc(C(F)(F)F)cc2)nc1CSCC(=O)NC1CC1 | 24.4 µM (inactive)
3 | CCCCOc1ccc(-c2nc(CSCC(=O)NCc3ccco3)c(C)o2)cc1 | 13.1 µM
4 | CC(C)(C)c1ccc(-c2noc(CCC(N)=O)n2)cc1 | 0.78 µM
5 | CCc1ccc(-c2nc(CSCC(=O)NC3CC3)c(C)o2)cc1 | 42.2 µM (inactive)
6 | CCOc1cccc(-c2nc(CSCC(=O)NC3CC3)c(C)o2)c1 | > 79 µM (inactive)
7 | CCCOc1ccc(-c2nc(CSCC(=O)NCc3ccco3)c(C)o2)cc1 | 9.74 µM
8 | CCOc1ccc(-c2nc(CSCC(=O)NCc3ccco3)c(C)o2)cc1 | 21.4 µM (inactive)
9 | CCc1ccc(-c2noc(CCC(=O)NC(C)CC)n2)cc1 (stereo not drawn) | 14.1 µM
10 | CCOc1ccc(-c2nc(CSCC(N)=O)c(C)o2)cc1 | > 79 µM (inactive)
11 | CNC(=O)CCc1nc(-c2ccccc2)no1 | > 79 µM (inactive)
12 | CCOc1ccc(-c2nc(CSCC(=O)O)c(C)o2)cc1 | 0.04 µM
13 | CCCOc1ccc(-c2nc(CSCC(=O)NC3CC3)c(C)o2)cc1 | 31.5 µM (inactive)
14 | CCCCOc1ccc(-c2nc(CSCC(=O)NC3CC3)c(C)o2)cc1 | 11.1 µM
15 | CCNC(=O)CCc1nc(-c2ccc(C(C)C)cc2)no1 | 21.3 µM (inactive)
16 | Cc1oc(-c2ccccc2)nc1CSCC(=O)NCc1ccco1 | > 79 µM (inactive)
17 | CC(C)(C)c1ccc(-c2noc(CCC(=O)NC3CCC3)n2)cc1 | 1.18 µM
18 | CCOc1ccc(-c2nc(CSCC(=O)NCC3CC3)c(C)o2)cc1 | 55.4 µM (inactive)
19 | Cc1oc(-c2ccc(C(F)(F)F)cc2)nc1CSCC(=O)O | 0.38 µM
20 | C#CCNC(=O)CSCc1nc(-c2ccc(OCC)cc2)oc1C | > 79 µM (inactive)
21 | CCc1ccc(-c2noc(CCC(=O)NC)n2)cc1 | > 79 µM (inactive)
22 | COc1cccc(-c2cc(=O)c3cc(NC(=O)c4ccc(N(C)C)cc4)ccc3[nH]2)c1 | 15.2 µM
23 | CCc1ccc(-c2nc(CSCC(=O)NC3CC3)c(-c3ccccc3)o2)cc1 | > 79 µM (inactive)
24 | Cc1ccc(-c2nc(CSCC(=O)NC3CC3)c(C)o2)cc1 | 71.1 µM (inactive)
25 | CNC(=O)CCc1nc(-c2ccc(C(C)(C)C)cc2)no1 | 66.8 µM (inactive)
26 | CC(C)Nc1ccc(C(CC(=O)O)NC(=O)c2ccccc2)cc1[N+](=O)[O-] (stereo not drawn) | > 79 µM (inactive)

Row | SMILES | IC50
27 | CNC(=O)CCc1nc(-c2ccc(C(C)C)cc2)no1 | 56.9 µM (inactive)
28 | CCCOc1ccc(-c2nc(CSCC(=O)O)c(C)o2)cc1 | 0.03 µM
29 | COc1ccc(-c2nc(CSCC(=O)NCc3ccco3)c(C)o2)cc1 | 35.8 µM (inactive)
30 | Cc1oc(-c2ccc(OC(F)(F)F)cc2)nc1CSCC(=O)NC1CC1 | 27.9 µM (inactive)
31 | CCc1ccc(-c2noc(CCC(=O)NC(C)(C)C)n2)cc1 | 22 µM (inactive)
32 | COc1ccc(-c2nc(CSCC(=O)NC3CC3)c(C)o2)cc1 | > 79 µM (inactive)
33 | CCOc1ccc(-c2nc(CSCC(=O)NC3CC3)c(-c3ccccc3)o2)cc1 | > 79 µM (inactive)
34 | CCN(CC)C(=O)CCc1nc(-c2ccc(C(C)(C)C)cc2)no1 | 16.8 µM
35 | CCc1ccc(-c2noc(CCC(=O)NC3CC3)n2)cc1 | 21.1 µM (inactive)
36 | CC(C)(C)c1ccc(-c2noc(CCC(=O)NC3CC3)n2)cc1 | 12 µM
37 | CCOC(=O)CC(NC(=O)c1ccc(Br)cc1)c1ccc(F)c([N+](=O)[O-])c1 (stereo not drawn) | 73.4 µM (inactive)
38 | Cc1oc(-c2ccccc2)nc1CSCC(=O)NC1CC1 | > 79 µM (inactive)
39 | COc1ccc(C(=O)Nc2ccc3[nH]c(-c4cccc(OC)c4)cc(=O)c3c2)cc1 | > 79 µM (inactive)
40 | CCNC(=O)CCc1nc(-c2ccccc2Cl)no1 | > 79 µM (inactive)
41 | O=C(CCc1nc(-c2ccccc2)no1)NC1CC1 | > 79 µM (inactive)
42 | CCNC(=O)CCc1nc(-c2ccc(CC)cc2)no1 | 65.3 µM (inactive)
43 | CCC(C)NC(=O)CCc1nc(-c2ccccc2)no1 (stereo not drawn) | > 79 µM (inactive)
44 | COc1cccc(-c2cc(=O)c3cc(NC(=O)c4ccccc4)ccc3[nH]2)c1 | > 79 µM (inactive)
45 | CCNC(=O)CCc1nc(-c2c(Cl)cccc2Cl)no1 | > 79 µM (inactive)
46 | CCNC(=O)CCc1nc(-c2cccc(F)c2)no1 | > 79 µM (inactive)
47 | O=C(O)CCc1nc(-c2ccccc2)no1 | > 79 µM (inactive)
48 | CCNC(=O)CCc1nc(-c2ccc(C(C)(C)C)cc2)no1 | 35.8 µM (inactive)
49 | CCCCc1ccc(-c2noc(CCC(=O)NC(C)CC)n2)cc1 (stereo not drawn) | 0.51 µM
50 | CCCCc1ccc(-c2noc(CCC(=O)NC)n2)cc1 | 1.98 µM
51 | COC(=O)CCc1nc(-c2ccc(C(C)(C)C)cc2)no1 | 0.22 µM
52 | CC(C)c1ccc(-c2noc(CCC(=O)NC3CC3)n2)cc1 | 3.11 µM

Row | SMILES | IC50
53 | CCCCOc1ccc(-c2nc(CSCC(=O)O)c(C)o2)cc1 | 0.04 µM
54 | CCCCc1ccc(-c2noc(CCC(=O)NC(C)(C)C)n2)cc1 | 0.66 µM
55 | CCOc1ccc(-c2nc(CSCC(=O)N(C)C)c(C)o2)cc1 | 78.5 µM (inactive)
56 | CCOc1ccc(-c2nc(CSCC(=O)N3CCOCC3)c(C)o2)cc1 | 64.6 µM (inactive)
57 | CCCCc1ccc(-c2noc(CCC(=O)NC3CC3)n2)cc1 | 0.55 µM
58 | Cc1ccc(-c2nc(CSCC(=O)NCc3ccco3)c(C)o2)cc1 | 33.6 µM (inactive)
59 | CCOc1ccc(-c2nc(CSCC(=O)NC3CCC3)c(C)o2)cc1 | 38.7 µM (inactive)
60 | CC(C)(C)c1ccc(-c2noc(CCC(=O)O)n2)cc1 | 0.29 µM
61 | CCCCc1ccc(-c2noc(CCC(=O)NCC)n2)cc1 | 0.77 µM
62 | CCNC(=O)CCc1nc(-c2ccccc2)no1 | > 79 µM (inactive)
63 | Cc1oc(-c2ccc(OC(F)(F)F)cc2)nc1CSCC(=O)O | 0.11 µM
64 | CCNC(=O)CCc1nc(-c2ccccc2C)no1 | > 79 µM (inactive)
65 | CCNC(=O)CCc1nc(-c2cccc(OC)c2)no1 | > 79 µM (inactive)
66 | CCOc1ccc(-c2nc(CSCC(=O)NC3CC3)c(C)o2)cc1 | > 79 µM (inactive)
67 | CC(C)(C)NC(=O)CCc1nc(-c2ccccc2)no1 | > 79 µM (inactive)
68 | CCc1ccc(-c2nc(CSCC(=O)NCc3ccco3)c(C)o2)cc1 | > 79 µM (inactive)
69 | CCOc1ccccc1-c1nc(CSCC(=O)NC2CC2)c(C)o1 | > 79 µM (inactive)
70 | CCOc1ccc(-c2noc(CCC(=O)O)n2)cc1 | 10.6 µM
71 | CCNC(=O)CCc1nc(-c2cccc(C)c2)no1 | > 79 µM (inactive)
72 | CCOc1ccc(-c2nc(CSCC(=O)NC(C)(C)C)c(C)o2)cc1 | 37.7 µM (inactive)
73 | CCNC(=O)CCc1nc(-c2ccc(OCC)cc2)no1 | > 79 µM (inactive)
74 | CCC(C)NC(=O)CCc1nc(-c2ccc(C(C)C)cc2)no1 (stereo not drawn) | 3.48 µM
75 | CCOc1ccc(-c2nc(CSCC(=O)NC)c(C)o2)cc1 | > 79 µM (inactive)
76 | CCOc1ccccc1-c1nc(CSCC(=O)O)c(C)o1 | > 79 µM (inactive)
77 | CCC(C)NC(=O)CCc1nc(-c2ccc(C(C)(C)C)cc2)no1 (stereo not drawn) | 3 µM
78 | CC(C)c1ccc(-c2noc(CCC(=O)NC(C)(C)C)n2)cc1 | 5 µM
